Results taken from article PMC2099187 (The Journal of Cell Biology, 2007).
Where “and” joins values, the source holds several entries; their conditions need not be identical. Equal values may be shown once.

Experiments:
Assay type in all cases: cell-based, human
A549 cells = test: Resensitization of ATII-induced Ca2+ signaling; details: ATII 1 μM 1 h, 1 h recovery; SM-19712 10 μM; endogenous AT1AR and ECE-1
Outline: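 A549 cells (native AT1AR, ECE-1) were loaded with Fura-2AM for [Ca2+]i at 37°C. They were preincubated with ATII 1 μM or vehicle (1 h, 37°C), washed, recovered 1 h, then rechallenged with ATII 1 μM. SM-19712 10 μM or DMSO was preincubated 20–60 min and kept throughout. Response was expressed as % of vehicle-treated cells.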

HEK cells = test: BK-induced Ca2+ signaling, desensitization and resensitization; details: SM-19712 10 μM
Outline: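 HEK cells with native B2R were loaded with Fura-2AM and [Ca2+]i read at 37°C, on coverslips or in suspension. Cells were preincubated with BK 100 nM or vehicle (10 min, 37°C), washed, recovered 0–120 min, then rechallenged with BK 100 nM. SM-19712 10 μM, bafilomycin A1 0.15 or 1 μM, or DMSO was preincubated 20–60 min and kept in buffers throughout.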

HEK-B2R-V2RCT cells = test: B2R-V2RCT recycling and colocalization with β-arrestin2-GFP; details: 2 h recovery, SM-19712 10 μM
Outline: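 HEK cells stably expressing HA-tagged B2R or B2R-V2RCT were transiently transfected with β-arrestin2-GFP. Surface receptors were labelled with anti-HA11 (1:100, 30 min, 37°C), then given BK 100 nM for 10 min and recovered in BK-free medium (B2R 1 h; B2R-V2RCT 2 h). SM-19712 10 μM or DMSO was preincubated 20–60 min and kept throughout. Cells were PFA-fixed for confocal imaging; plasma-membrane fraction of fluorescence and colocalization coefficient (0–1) were scored in >20 cells/experiment, n ≥ 3.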

SMILES: Cc1nn(-c2ccccc2)c(NC(=O)NS(=O)(=O)c2ccc(Cl)cc2)c1C#N.[Na] [SM-19712]
- Effect on resensitization of responses to ATII (A549 cells): did not affect resensitization
- Effect on response to a single BK challenge ([Ca2+]i) (HEK cells; BK 100 nM, thiorphan 1 μM, phosphoramidon 1 μM): did not affect responses to a single BK challenge
- Effect on desensitization of BK-induced Ca2+ signaling (HEK cells; bafilomycin A1 0.15 or 1 μM): had no effect
- Effect on resensitization of BK-induced Ca2+ signaling (HEK cells; bafilomycin A1 0.15 or 1 μM, 0–120 min recovery): had no effect
- Change of colocalization coefficient of B2R-V2RCT with β-arrestin2 (HEK-B2R-V2RCT cells): twofold increase
- Effect on localization of B2R-V2RCT during recovery (HEK-B2R-V2RCT cells; BK 100 nM 10 min): causing it retention in endosomes with β-arrestin2
- Reduction of recycling of B2R-V2RCT (HEK-B2R-V2RCT cells; BK 100 nM 10 min): ~50% and > 50%
